Results taken from ChEMBL document CHEMBL1250448, “Inhibitor hijacking of Akt activation” (Nat Chem Biol, 2009).

Assays:
[1] = target: Mitogen-activated protein kinase 3 (ERK1) (Homo sapiens) (UniProt P27361); assay: Inhibition of MAPK3 at 1 uM in presence of 10 uM ATP by Select Screen kinase assay relative to untreated control
[2] = target: Serine/threonine-protein kinase PLK3 (Homo sapiens) (UniProt Q9H4B4); assay: Inhibition of PLK3 at 1 uM in presence of 10 uM ATP by Select Screen kinase assay relative to untreated control
How it was run: (§1)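 Commercial SelectScreen profiling panel of 220 purified kinases. Each kinase was tested at a single inhibitor concentration of 1 μM, and activity was expressed as percent inhibition.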

[3] = target: T1, Serine/threonine-protein kinase Sgk3 (Homo sapiens) (UniProt Q96BR1); assay: Inhibition of SGKL at 1 uM in presence of 10 uM ATP by Select Screen kinase assay relative to untreated control
T1 sequence (whole entry): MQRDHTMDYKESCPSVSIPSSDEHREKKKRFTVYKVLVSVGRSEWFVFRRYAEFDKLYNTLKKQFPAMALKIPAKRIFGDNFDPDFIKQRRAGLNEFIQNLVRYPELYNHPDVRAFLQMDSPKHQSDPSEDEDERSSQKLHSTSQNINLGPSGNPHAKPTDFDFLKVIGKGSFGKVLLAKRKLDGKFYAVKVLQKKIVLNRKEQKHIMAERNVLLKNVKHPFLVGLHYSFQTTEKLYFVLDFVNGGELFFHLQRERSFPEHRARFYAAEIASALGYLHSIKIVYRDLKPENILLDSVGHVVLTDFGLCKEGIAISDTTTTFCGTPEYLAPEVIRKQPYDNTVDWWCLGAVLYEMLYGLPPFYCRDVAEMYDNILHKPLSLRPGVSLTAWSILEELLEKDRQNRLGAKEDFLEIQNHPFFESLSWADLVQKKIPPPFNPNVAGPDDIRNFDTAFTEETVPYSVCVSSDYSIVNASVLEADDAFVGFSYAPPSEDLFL
How it was run: as §1

[4] = target: Serine/threonine-protein kinase Nek7 (Homo sapiens) (UniProt Q8TDX7); assay: Inhibition of NEK7 at 1 uM in presence of 100 uM ATP by Select Screen kinase assay relative to untreated control
How it was run: as §1

[5] = target: T2, Interleukin-1 receptor-associated kinase 4 (Homo sapiens) (UniProt Q9NWZ3); assay: Inhibition of IRAK4 at 1 uM in presence of 10 uM ATP by Select Screen kinase assay relative to untreated control
T2 sequence (whole entry): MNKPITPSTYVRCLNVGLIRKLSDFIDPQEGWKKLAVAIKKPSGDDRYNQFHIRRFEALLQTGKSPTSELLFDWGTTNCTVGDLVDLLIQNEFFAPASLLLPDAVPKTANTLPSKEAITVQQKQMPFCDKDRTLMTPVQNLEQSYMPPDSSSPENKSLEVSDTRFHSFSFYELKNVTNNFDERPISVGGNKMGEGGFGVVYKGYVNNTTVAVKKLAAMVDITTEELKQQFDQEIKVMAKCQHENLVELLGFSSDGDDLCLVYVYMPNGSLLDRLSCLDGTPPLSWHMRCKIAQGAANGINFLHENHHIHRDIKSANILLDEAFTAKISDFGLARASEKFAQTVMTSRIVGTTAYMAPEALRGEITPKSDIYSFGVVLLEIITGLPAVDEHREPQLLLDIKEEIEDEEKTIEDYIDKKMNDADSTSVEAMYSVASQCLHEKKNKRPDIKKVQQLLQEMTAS
How it was run: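 Single-concentration profiling at 1 μM against a panel of 220 purified kinases, run as an outsourced SelectScreen kinase profiling service. Activity is expressed as percent inhibition.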

[6] = target: Ribosomal protein S6 kinase alpha-5 (Homo sapiens) (UniProt O75582); assay: Inhibition of RPS6KA5 at 1 uM in presence of 10 uM ATP by Select Screen kinase assay relative to untreated control
How it was run: as §1

[7] = target: T3, Ephrin type-B receptor 1 (Homo sapiens) (UniProt P54762); assay: Inhibition of EPHB1 at 1 uM in presence of 10 uM ATP by Select Screen kinase assay relative to untreated control
T3 sequence (whole entry): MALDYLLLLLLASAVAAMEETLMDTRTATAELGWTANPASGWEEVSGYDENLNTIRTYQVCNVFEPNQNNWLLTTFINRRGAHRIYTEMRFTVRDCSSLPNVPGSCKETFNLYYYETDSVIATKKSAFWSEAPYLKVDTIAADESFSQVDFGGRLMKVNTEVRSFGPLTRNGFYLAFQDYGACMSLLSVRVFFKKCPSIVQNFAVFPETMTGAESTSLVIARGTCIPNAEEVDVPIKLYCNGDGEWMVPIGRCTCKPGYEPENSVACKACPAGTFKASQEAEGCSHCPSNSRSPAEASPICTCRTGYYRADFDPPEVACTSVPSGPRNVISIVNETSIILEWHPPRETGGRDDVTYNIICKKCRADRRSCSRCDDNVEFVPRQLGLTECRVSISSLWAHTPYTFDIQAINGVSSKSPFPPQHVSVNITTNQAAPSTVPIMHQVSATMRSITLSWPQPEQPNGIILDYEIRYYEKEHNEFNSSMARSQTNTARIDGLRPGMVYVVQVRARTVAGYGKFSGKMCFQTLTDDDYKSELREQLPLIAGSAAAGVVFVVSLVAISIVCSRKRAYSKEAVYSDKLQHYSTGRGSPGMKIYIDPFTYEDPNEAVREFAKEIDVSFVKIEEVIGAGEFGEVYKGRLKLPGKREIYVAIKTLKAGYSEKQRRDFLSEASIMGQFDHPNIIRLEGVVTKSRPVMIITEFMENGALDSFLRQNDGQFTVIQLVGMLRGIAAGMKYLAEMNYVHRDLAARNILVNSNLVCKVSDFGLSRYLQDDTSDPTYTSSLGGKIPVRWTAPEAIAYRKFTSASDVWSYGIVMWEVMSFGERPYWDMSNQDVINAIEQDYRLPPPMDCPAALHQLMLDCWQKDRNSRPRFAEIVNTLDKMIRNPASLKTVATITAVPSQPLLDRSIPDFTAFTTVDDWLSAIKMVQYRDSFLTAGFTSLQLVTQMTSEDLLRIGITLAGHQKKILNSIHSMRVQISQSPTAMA
How it was run: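 Single-point screen at 1 μM against a panel of 220 purified kinases, run by Invitrogen staff as a SelectScreen profiling service. Read-out is percent inhibition of kinase activity.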

[8] = target: Serine/threonine-protein kinase PAK 5 (Homo sapiens) (UniProt Q9P286); assay: Inhibition of PAK7 at 1 uM in presence of 10 uM ATP by Select Screen kinase assay relative to untreated control
How it was run: as §1

[9] = target: Proto-oncogene tyrosine-protein kinase Src (Homo sapiens) (UniProt P12931); assay: Inhibition of SRC N1 at 1 uM in presence of 10 uM ATP by Select Screen kinase assay relative to untreated control
How it was run: as §1

[10] = target: Serine/threonine-protein kinase PAK 2 (Homo sapiens) (UniProt Q13177); assay: Inhibition of PAK2 at 1 uM in presence of 10 uM ATP by Select Screen kinase assay relative to untreated control
How it was run: as §1

Chain of Serine/threonine-protein kinase PAK 2 (Homo sapiens) (Q13177 whole entry): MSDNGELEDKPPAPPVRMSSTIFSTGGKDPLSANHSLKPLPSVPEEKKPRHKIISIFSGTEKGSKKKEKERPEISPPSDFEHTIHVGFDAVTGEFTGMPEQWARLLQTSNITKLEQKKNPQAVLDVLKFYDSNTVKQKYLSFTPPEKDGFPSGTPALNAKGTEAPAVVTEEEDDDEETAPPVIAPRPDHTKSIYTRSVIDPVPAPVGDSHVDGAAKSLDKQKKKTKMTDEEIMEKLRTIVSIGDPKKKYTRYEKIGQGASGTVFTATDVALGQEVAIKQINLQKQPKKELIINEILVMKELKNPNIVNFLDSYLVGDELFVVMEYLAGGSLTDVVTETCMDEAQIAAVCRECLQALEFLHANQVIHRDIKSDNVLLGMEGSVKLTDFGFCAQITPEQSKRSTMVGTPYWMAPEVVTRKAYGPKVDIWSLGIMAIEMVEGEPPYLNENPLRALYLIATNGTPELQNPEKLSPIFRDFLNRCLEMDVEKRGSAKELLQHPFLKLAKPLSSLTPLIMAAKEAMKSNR
Chain of Serine/threonine-protein kinase Nek7 (Homo sapiens) (Q8TDX7 whole entry, looked up): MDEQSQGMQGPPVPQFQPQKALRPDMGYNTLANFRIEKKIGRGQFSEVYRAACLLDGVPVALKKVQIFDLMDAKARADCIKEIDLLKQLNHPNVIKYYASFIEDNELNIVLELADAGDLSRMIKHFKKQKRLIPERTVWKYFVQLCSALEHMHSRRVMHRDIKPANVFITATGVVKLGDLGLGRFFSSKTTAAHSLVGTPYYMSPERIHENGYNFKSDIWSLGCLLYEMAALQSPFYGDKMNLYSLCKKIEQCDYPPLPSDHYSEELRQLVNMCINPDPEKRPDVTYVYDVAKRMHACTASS
Chain of Serine/threonine-protein kinase PAK 5 (Homo sapiens) (Q9P286 whole entry, looked up): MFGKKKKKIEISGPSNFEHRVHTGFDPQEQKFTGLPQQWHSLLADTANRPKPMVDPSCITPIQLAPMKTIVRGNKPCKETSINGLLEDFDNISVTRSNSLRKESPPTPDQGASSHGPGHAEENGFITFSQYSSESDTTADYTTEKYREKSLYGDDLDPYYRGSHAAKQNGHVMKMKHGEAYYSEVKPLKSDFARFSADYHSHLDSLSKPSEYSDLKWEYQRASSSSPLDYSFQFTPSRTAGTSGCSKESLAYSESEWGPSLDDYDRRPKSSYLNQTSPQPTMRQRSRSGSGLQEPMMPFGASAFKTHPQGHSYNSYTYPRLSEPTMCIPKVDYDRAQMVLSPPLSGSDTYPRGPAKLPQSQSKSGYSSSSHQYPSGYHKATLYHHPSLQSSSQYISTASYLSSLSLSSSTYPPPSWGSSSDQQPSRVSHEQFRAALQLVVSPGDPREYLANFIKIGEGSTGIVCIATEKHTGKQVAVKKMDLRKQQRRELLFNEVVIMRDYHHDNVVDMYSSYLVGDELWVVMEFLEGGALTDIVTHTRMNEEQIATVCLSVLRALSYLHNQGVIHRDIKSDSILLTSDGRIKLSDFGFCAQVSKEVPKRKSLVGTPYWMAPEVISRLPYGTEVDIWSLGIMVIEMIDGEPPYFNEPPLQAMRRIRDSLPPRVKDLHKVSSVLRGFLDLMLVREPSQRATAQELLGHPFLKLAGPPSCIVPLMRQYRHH
Chain of Mitogen-activated protein kinase 3 (ERK1) (Homo sapiens) (P27361 whole entry, looked up): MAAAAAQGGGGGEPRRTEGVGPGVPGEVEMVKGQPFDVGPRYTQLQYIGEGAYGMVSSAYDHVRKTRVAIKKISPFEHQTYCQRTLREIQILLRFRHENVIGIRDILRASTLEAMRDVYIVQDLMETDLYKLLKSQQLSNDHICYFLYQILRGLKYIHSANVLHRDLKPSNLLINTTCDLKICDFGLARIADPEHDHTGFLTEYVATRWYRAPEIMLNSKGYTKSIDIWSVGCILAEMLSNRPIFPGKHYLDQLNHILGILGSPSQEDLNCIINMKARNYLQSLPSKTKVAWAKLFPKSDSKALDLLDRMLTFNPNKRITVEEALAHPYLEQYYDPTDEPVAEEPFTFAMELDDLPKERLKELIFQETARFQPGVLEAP
Chain of Serine/threonine-protein kinase PLK3 (Homo sapiens) (Q9H4B4 whole entry, looked up): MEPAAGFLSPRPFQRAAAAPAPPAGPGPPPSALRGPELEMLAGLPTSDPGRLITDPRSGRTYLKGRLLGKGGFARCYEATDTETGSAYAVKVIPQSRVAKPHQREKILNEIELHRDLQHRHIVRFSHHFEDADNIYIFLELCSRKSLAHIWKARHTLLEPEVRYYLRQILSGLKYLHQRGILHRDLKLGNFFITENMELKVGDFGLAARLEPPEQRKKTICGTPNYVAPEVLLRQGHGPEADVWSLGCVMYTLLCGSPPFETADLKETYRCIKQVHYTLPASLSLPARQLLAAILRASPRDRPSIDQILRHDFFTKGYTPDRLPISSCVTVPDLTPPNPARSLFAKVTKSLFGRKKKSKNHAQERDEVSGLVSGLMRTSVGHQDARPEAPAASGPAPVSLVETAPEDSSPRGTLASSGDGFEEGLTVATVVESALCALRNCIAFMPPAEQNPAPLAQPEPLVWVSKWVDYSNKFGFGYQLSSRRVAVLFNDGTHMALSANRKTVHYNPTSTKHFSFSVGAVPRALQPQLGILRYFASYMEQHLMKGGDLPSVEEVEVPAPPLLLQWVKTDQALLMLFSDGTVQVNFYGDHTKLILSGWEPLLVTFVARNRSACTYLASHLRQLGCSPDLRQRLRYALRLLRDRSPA
Chain of Proto-oncogene tyrosine-protein kinase Src (Homo sapiens) (P12931 2-536 limits assumed): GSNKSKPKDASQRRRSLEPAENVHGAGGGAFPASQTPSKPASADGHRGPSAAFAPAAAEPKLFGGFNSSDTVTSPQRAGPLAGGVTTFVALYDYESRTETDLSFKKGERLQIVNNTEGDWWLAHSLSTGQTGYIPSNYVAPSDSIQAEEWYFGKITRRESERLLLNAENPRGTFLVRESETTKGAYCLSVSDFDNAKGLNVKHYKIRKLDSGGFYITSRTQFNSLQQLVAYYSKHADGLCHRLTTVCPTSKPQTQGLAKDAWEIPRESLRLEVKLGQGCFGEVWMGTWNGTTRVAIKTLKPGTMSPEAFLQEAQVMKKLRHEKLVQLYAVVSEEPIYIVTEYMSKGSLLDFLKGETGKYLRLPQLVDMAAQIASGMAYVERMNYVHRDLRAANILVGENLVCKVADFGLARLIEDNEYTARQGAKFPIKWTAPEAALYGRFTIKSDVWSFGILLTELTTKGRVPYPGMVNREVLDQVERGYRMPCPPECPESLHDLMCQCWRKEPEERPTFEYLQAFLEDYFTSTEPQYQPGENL
Chain of Ribosomal protein S6 kinase alpha-5 (Homo sapiens) (O75582 whole entry, looked up): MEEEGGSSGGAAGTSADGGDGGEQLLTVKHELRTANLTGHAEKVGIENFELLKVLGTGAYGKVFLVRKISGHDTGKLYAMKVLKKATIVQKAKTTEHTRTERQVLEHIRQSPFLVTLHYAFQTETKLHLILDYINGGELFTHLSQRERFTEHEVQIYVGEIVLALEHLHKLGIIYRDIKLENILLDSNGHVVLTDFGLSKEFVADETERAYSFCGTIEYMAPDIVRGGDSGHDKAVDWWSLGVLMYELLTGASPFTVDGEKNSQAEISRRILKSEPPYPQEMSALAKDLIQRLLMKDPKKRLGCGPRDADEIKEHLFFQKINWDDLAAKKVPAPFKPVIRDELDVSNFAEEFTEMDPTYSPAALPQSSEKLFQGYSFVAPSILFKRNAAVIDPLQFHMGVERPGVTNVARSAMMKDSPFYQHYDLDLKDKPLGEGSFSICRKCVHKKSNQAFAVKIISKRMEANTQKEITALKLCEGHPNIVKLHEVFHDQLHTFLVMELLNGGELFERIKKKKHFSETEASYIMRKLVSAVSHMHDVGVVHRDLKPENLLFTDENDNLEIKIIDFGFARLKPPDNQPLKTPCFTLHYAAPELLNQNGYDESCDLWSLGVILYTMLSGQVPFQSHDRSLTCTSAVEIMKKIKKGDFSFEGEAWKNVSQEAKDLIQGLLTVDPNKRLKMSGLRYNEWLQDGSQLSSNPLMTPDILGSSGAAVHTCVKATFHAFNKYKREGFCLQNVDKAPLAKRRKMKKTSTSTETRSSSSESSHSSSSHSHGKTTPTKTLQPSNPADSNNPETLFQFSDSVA

Compound | inhibition [1] [%] | inhibition [2] [%] | inhibition [3] [%] | inhibition [4] [%] | inhibition [5] [%] | inhibition [6] [%] | inhibition [7] [%] | inhibition [8] [%] | inhibition [9] [%] | inhibition [10] [%]
Cc1n[nH]c2ccc(-c3cncc(OC[C@@H](N)Cc4c[nH]c5ccccc45)c3)cc12 | 43 | 7 | 78 | 1 | 53 | 102 | 1 | 25 | 5 | 55
O=C(NCCCNc1nc(Nc2cccc(NC(=O)N3CCCC3)c2)ncc1I)c1cccs1 | 47 | 51 | 12 | 9 | 49 | 18 | 16 | 25 | 30 | 5
COc1ccccc1N1CCN(c2ncnc3[nH]nc(Br)c23)CC1 | 14 | 27 | 17 | 13 | 9 | 83 | 11 | 1 | 15 | 9
